Results: ChEMBL document CHEMBL1125014, “Synthesis and structure-activity relationships of new 9-N-alkyl derivatives of 9(S)-erythromycylamine” (1990)
In brackets after ≈: the same amount, converted by molar mass.

Columns and labels:
Assay type in all cases: functional
Streptococcus pneumoniae [1] = assay: MIC value was measured against streptococcus pneumoniae park1
Procedure, shortened: (§1)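 Susceptibility determined by standard agar-dilution method against a panel of bacterial strains.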

Haemophilus influenzae [2] = assay: MIC value was measured against haemophilus influenzae CL
Staphylococcus aureus [3] = assay: Effective dose against mice infected with Staphylococcus aureus after peroral administration (in vivo); conditions: in Mus musculus, po
Enterococcus faecalis [4] = assay: MIC value was measured against streptococcus faecalis X66; procedure, shortened: as §1
[5] = tested on: Staphylococcus epidermidis; assay: microbe, parasite or virus in culture
Staphylococcus aureus [6] = assay: MIC value measured against staphylococcus aureus X1
Streptococcus pyogenes [7] = assay: Effective dose against mice infected with streptococcus pyogenes after peroral administration (in vivo); conditions: in Mus musculus, po
Streptococcus pyogenes [8] = assay: MIC value measured against streptococcus pyogenes C203
Streptococcus pneumoniae [9] = assay: Effective dose against mice infected with streptococcus pneumoniae after peroral administration (in vivo); conditions: in Mus musculus, po
Mus musculus = species: Mus musculus; assay: ED50 value was measured against streptococcus pyogenes infection in mice.
Procedure, shortened: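 Infected mice were dosed orally or subcutaneously at 1 and 5 h postinfection, 0.25 mL of antibiotic solution in 10% aqueous ethanol per dose. Tartaric acid was added where needed for solubility. Several dose concentrations were tested to give the ED50.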

Haemophilus influenzae [10] = assay: MIC value was measured against haemophilus influenzae.; procedure, shortened: as §1
Streptococcus pneumoniae [11] = assay: MIC value measured against streptococcus pneumoniae Park1
Enterococcus faecalis [12] = assay: MIC value was measured against streptococcus faecalis.

Row | SMILES | MIC (Streptococcus pneumoniae [1]) | MIC (Haemophilus influenzae [2]) | ED50 (Staphylococcus aureus [3]) | MIC (Enterococcus faecalis [4]) | MIC [5] | MIC (Staphylococcus aureus [6]) | ED50 (Streptococcus pyogenes [7]) | MIC (Streptococcus pyogenes [8]) | ED50 (Streptococcus pneumoniae [9]) | ED50 (Mus musculus) | MIC (Haemophilus influenzae [10]) | MIC (Streptococcus pneumoniae [11]) | MIC (Enterococcus faecalis [12])
1 | CC[C@H]1OC(=O)[C@H](C)[C@@H](OC2CC(C)(OC)C(O)C(C)O2)[C@H](C)[C@@H](OC2OC(C)CC(N(C)C)C2O)[C@](C)(O)C[C@@H](C)[C@H](NCC#Cc2ccccc2)[C@H](C)[C@@H](O)[C@]1(C)O (some centres undefined) | 0.008 µg/mL (≈ 0.00942 µM) | 4 µg/mL (≈ 4.71 µM) | > 50 mg/kg | 0.25 µg/mL (≈ 0.294 µM) | 0.5 µg/mL (≈ 0.589 µM) | 1 µg/mL (≈ 1.18 µM) | 27 mg/kg | 0.008 µg/mL (≈ 0.00942 µM) | 34 mg/kg |  |  |  | 
2 | CC[C@H]1OC(=O)[C@H](C)[C@@H](OC2CC(C)(OC)C(O)C(C)O2)[C@H](C)[C@@H](OC2OC(C)CC(N(C)C)C2O)[C@](C)(O)C[C@@H](C)[C@H](NCc2ccccc2)[C@H](C)[C@@H](O)[C@]1(C)O (some centres undefined) | 0.015 µg/mL (≈ 0.0182 µM) | 2 µg/mL (≈ 2.42 µM) | > 50 mg/kg | 0.25 µg/mL (≈ 0.303 µM) | 0.5 µg/mL (≈ 0.606 µM) | 0.5 µg/mL (≈ 0.606 µM) | 9 mg/kg | 0.06 µg/mL (≈ 0.0727 µM) | 11 mg/kg |  |  |  | 
3 | CC[C@H]1OC(=O)[C@H](C)[C@@H](OC2CC(C)(OC)C(O)C(C)O2)[C@H](C)[C@@H](OC2OC(C)CC(N(C)C)C2O)[C@](C)(O)C[C@@H](C)[C@H](NCCCSC)[C@H](C)[C@@H](O)[C@]1(C)O (some centres undefined) |  | 4 µg/mL (≈ 4.86 µM) | 50 mg/kg |  | 0.5 µg/mL (≈ 0.607 µM) |  |  | 0.015 µg/mL (≈ 0.0182 µM) | 18 mg/kg | 7 mg/kg | 4 µg/mL (≈ 4.86 µM) | 0.015 µg/mL (≈ 0.0182 µM) | 
4 | CC[C@H]1OC(=O)[C@H](C)[C@@H](OC2CC(C)(OC)C(O)C(C)O2)[C@H](C)[C@@H](OC2OC(C)CC(N(C)C)C2O)[C@](C)(O)C[C@@H](C)[C@H](N)[C@H](C)[C@@H](O)[C@H]1C (some centres undefined) |  | 1 µg/mL (≈ 1.39 µM) |  |  | 0.12 µg/mL (≈ 0.167 µM) | 0.25 µg/mL (≈ 0.348 µM) |  | 0.015 µg/mL (≈ 0.0209 µM) |  |  |  | 0.015 µg/mL (≈ 0.0209 µM) | 0.12 µg/mL (≈ 0.167 µM)
5 | CC[C@H]1OC(=O)[C@H](C)[C@@H](OC2CC(C)(OC)C(O)C(C)O2)[C@H](C)[C@@H](OC2OC(C)CC(N(C)C)C2O)[C@](C)(O)C[C@@H](C)[C@H]2[C@H](C)[C@@H](OCN2C(C)CCCN(CC)CC)[C@]1(C)O (some centres undefined) | 0.5 µg/mL (≈ 0.563 µM) | 8 µg/mL (≈ 9.01 µM) |  | 2 µg/mL (≈ 2.25 µM) | 8 µg/mL (≈ 9.01 µM) | 8 µg/mL (≈ 9.01 µM) |  | 0.5 µg/mL (≈ 0.563 µM) |  |  |  |  | 
6 | CC[C@H]1OC(=O)[C@H](C)[C@@H](OC2CC(C)(OC)C(O)C(C)O2)[C@H](C)[C@@H](OC2OC(C)CC(N(C)C)C2O)[C@](C)(O)C[C@@H](C)[C@H](NC2CCCCC2)[C@H](C)[C@@H](O)[C@]1(C)O (some centres undefined) |  | 4 µg/mL (≈ 4.9 µM) |  |  | 0.5 µg/mL (≈ 0.612 µM) | 0.5 µg/mL (≈ 0.612 µM) |  | 0.06 µg/mL (≈ 0.0734 µM) |  |  |  | 0.03 µg/mL (≈ 0.0367 µM) | 0.25 µg/mL (≈ 0.306 µM)
7 | CCCCC/C=C/CCCN[C@@H]1[C@H](C)[C@@H](O)[C@](C)(O)[C@@H](CC)OC(=O)[C@H](C)[C@@H](OC2CC(C)(OC)C(O)C(C)O2)[C@H](C)[C@@H](OC2OC(C)CC(N(C)C)C2O)[C@](C)(O)C[C@H]1C (some centres undefined) |  | 2 µg/mL (≈ 2.29 µM) |  |  | 0.25 µg/mL (≈ 0.286 µM) | 0.5 µg/mL (≈ 0.573 µM) |  | 0.008 µg/mL (≈ 0.00916 µM) |  |  | 2 µg/mL (≈ 2.29 µM) |  | 0.12 µg/mL (≈ 0.137 µM)
8 | CCCCC/C=C\CCCN[C@@H]1[C@H](C)[C@@H](O)[C@](C)(O)[C@@H](CC)OC(=O)[C@H](C)[C@@H](OC2CC(C)(OC)C(O)C(C)O2)[C@H](C)[C@@H](OC2OC(C)CC(N(C)C)C2O)[C@](C)(O)C[C@H]1C (some centres undefined) |  | 2 µg/mL (≈ 2.29 µM) |  |  | 0.12 µg/mL (≈ 0.137 µM) | 0.25 µg/mL (≈ 0.286 µM) |  | 0.008 µg/mL (≈ 0.00916 µM) |  |  | 2 µg/mL (≈ 2.29 µM) |  | 0.25 µg/mL (≈ 0.286 µM)
9 | CC[C@H]1OC(=O)[C@H](C)[C@@H](OC2CC(C)(OC)C(O)C(C)O2)[C@H](C)[C@@H](OC2OC(C)CC(N(C)C)C2O)[C@](C)(O)C[C@@H](C)[C@H]2[C@H](C)[C@@H](OCN2C(C)C)[C@]1(C)O (some centres undefined) | 0.06 µg/mL (≈ 0.076 µM) | 4 µg/mL (≈ 5.07 µM) | 9 mg/kg | 0.25 µg/mL (≈ 0.317 µM) | 0.5 µg/mL (≈ 0.634 µM) | 1 µg/mL (≈ 1.27 µM) | 7 mg/kg | 0.12 µg/mL (≈ 0.152 µM) | 6 mg/kg |  |  |  | 
10 | CC[C@H]1OC(=O)[C@H](C)[C@@H](OC2CC(C)(OC)C(O)C(C)O2)[C@H](C)[C@@H](OC2OC(C)CC(N(C)C)C2O)[C@](C)(O)C[C@@H](C)[C@H]2[C@H](C)[C@@H](OCN2C2CCCC2)[C@]1(C)O (some centres undefined) | 0.06 µg/mL (≈ 0.0736 µM) | 4 µg/mL (≈ 4.91 µM) | > 50 mg/kg | 0.5 µg/mL (≈ 0.613 µM) | 1 µg/mL (≈ 1.23 µM) | 1 µg/mL (≈ 1.23 µM) | 10 mg/kg | 0.12 µg/mL (≈ 0.147 µM) | 9 mg/kg |  |  |  | 
